The text below walks through data of ChEMBL document CHEMBL1142511, “[(18)F]-labeled isoindol-1-one and isoindol-1,3-dione derivatives as potential PET imaging agents for detection of beta-amyloid fibrils” (Bioorg Med Chem Lett, 2008).

The nature of this assay: Displacement of [125I]TZDM from amyloid beta 1 to 42 aggregates. Summed up: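 Competitive binding against aggregated Aβ1–42 with [125I]TZDM as radioligand. Non-specific binding defined with 2 µM thioflavin T. Incubated 3 h at room temperature. Bound and free radioactivity separated by vacuum filtration through GF/B filters, followed by two washes with 10% EtOH at room temperature. IC50 converted to Ki by the Cheng–Prusoff equation.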
Background: Loss of bound radioactivity is the signal in a displacement assay; it reports binding, not function.

Molecules are shown by their SMILES.

`CN(C)c1ccc(N2Cc3cc(OCCF)ccc3C2=O)cc1`: the Ki (in general, the dissociation constant of the complex between target and ligand, obtained from inhibition or displacement) came out at 0.3 nM.

In turn, `CN(C)c1ccc(N2Cc3cc(OCCCF)ccc3C2=O)cc1` had an inhibition constant Ki of 0.71 nM.

Turning to `CNc1ccc(N2C(=O)c3ccc(OCCF)cc3C2=O)cc1`, the inhibition constant (Ki) came to 0.6 nM.

Take `CN(C)c1ccc(N2C(=O)c3ccc(OCCCF)cc3C2=O)cc1`: the Ki was 0.85 nM.

Regarding `CNc1ccc(-c2nc3ccc(O)cc3s2)cc1` [PITTSBURGH COMPOUND B UNLABELLED], the inhibition constant Ki amounted to 0.77 nM.

As for `Nc1ccc(N2Cc3cc(OCCF)ccc3C2=O)cc1`, the affinity, expressed as Ki, was 0.61 nM.

Turning to `CNc1ccc(N2C(=O)c3ccc(OCCCF)cc3C2=O)cc1`, the inhibition constant Ki came out at 0.78 nM.

`Nc1ccc(N2C(=O)c3ccc(OCCCF)cc3C2=O)cc1` came in with a Ki of 0.74 nM.

Compound `CNc1ccc(N2Cc3cc(OCCCF)ccc3C2=O)cc1` came in with an inhibitory constant (Ki) of 0.51 nM.

As to `CNc1ccc(N2Cc3cc(OCCF)ccc3C2=O)cc1`, the affinity corresponds to a Ki of 0.91 nM.

Take `Nc1ccc(N2Cc3cc(OCCCF)ccc3C2=O)cc1`: the affinity corresponds to a Ki of 0.4 nM.

`CN(C)c1ccc(N2C(=O)c3ccc(OCCF)cc3C2=O)cc1` displayed an inhibitory constant (Ki) of 0.69 nM.

`Nc1ccc(N2C(=O)c3ccc(OCCF)cc3C2=O)cc1` gave an inhibition constant (Ki) of 0.59 nM.
